Measurements taken from PMC8015125 (ACS Omega, 2021).

Legend:
PC3 cell line = experiment: MTT assay on PC3; format: cell-based, human; details: 24 h treatment
Procedure, shortened: (§1)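 Cells were grown in RPMI or DMEM with 10% FBS, penicillin and streptomycin at 37 °C under 5% CO2. They were seeded at 1 × 10^4 cells/well and exposed 24 h later for 24 h to the test compound at different concentrations (complexes 0–100 μM). After two PBS washes, 0.5 mg mL–1 MTT was added for 3–4 h at 37 °C. Formazan was dissolved in extraction buffer and OD read at 570 nm. % survival was taken relative to untreated cells (100%) to give IC50. Ratios were BPH1/PC3 and WI-38/A549 IC50.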

BPH1 cell line = experiment: MTT assay on BPH1; format: cell-based, human; details: read-out: IC50 BPH1, 24 h treatment
Procedure, shortened: as §1

A549 cell line = experiment: MTT assay on A549; format: cell-based; details: read-out: IC50 A549, 24 h treatment
Procedure, shortened: as §1

[1] = test system: WI-38 lung fibroblast cells; experiment: MTT assay on WI-38; format: cell-based; details: read-out: IC50 WI-38, 24 h treatment
Procedure, shortened: as §1

## N.N.[Cl][Pt][Cl] [cisplatin, reference compound]
PC3 cell line
  R1 = IC50 ratio of BPH1 cells to PC3 cells: 1.4
PC3 cell line; read-out: IC50 PC3, MTT
  IC50: 5.4 ± 1.93 µM
BPH1 cell line
  IC50: 8 ± 1.03 µM
A549 cell line
  IC50: 60.1 ± 2.43 µM
[1]
  IC50: 66.5 ± 2.12 µM
